From PubChem BioAssay
In the library only some 2.4% were active in any assay of this set; here they are far more common.
LMPTP block: LMPTP phosphatase inhibitors, primary screen, biochemical, fluorescence intensity, uHTS | recombinant LMPTP-A, OMFP fluorogenic substrate | 360,000 compounds, 0.22% hits | inhibition, % at 20 µM | Low molecular weight phosphotyrosine protein phosphatase (Homo sapiens), P24666;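 active = compounds that cut the enzyme signal by at least half of the control window in the single-dose screen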;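 note: plate controls were DMSO wells with enzyme plus substrate for no effect and substrate without enzyme for full effect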
Target sequence (P24666 whole entry, looked up): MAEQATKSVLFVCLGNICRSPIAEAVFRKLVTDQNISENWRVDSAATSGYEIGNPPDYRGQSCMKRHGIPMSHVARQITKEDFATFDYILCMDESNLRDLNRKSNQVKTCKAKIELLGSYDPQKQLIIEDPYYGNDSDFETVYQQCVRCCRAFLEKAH
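Test system: LMPTP-A phosphatase enzyme. Amount: LMPTP-A at 0.625 nM final in the reaction. Reagent: OMFP substrate, 400 µM final. Times: 50 min at room temperature. Signal: endpoint fluorescence intensity from OMFP dephosphorylation. Read-out basis: % inhibition. Benchmarks: no-enzyme and uninhibited controls.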
STEP block: STEP phosphatase inhibitors, primary screen, biochemical, fluorescence intensity, uHTS; Tyrosine-protein phosphatase non-receptor type 5 (Homo sapiens), P54829; 360,000 compounds, 0.25% hits; recombinant STEP, OMFP fluorogenic substrate; AID 588621, 2011; inhibition, % at 20 µM;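 active = inhibition at 20 µM, scaled per plate between control wells, above about 37%, limit read from the data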;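 note: 0% = DMSO with enzyme and substrate and 100% = substrate only without enzyme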
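System: STEP (striatal-enriched tyrosine phosphatase) enzyme, cell-free; medium: Bis-Tris pH 6.0 buffer with DTT, detergent; dosing: 20 µM, 1% DMSO; times: reaction 20 min, ambient temperature; detection: fluorescence, 480/540 nm; read-out basis: normalized % inhibition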
Scp1 inh: Scp-1 phosphatase inhibitors, primary screen, biochemical, colorimetric, uHTS | AID 493091, 2011 | 340,000 compounds, 0.88% hits | inhibition, % at 20 µM | Carboxy-terminal domain RNA polymerase II polypeptide A small phosphatase 1 (Homo … | Recombinant Scp1, phosphopeptide, malachite green phosphate absorbance;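 active = inhibition above about 50% at 20 µM, limit read from the data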;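 note: plate controls were DMSO wells with enzyme for no effect and wells lacking enzyme for full effect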
Target sequence (Q9GZU7 76-261 limits assumed): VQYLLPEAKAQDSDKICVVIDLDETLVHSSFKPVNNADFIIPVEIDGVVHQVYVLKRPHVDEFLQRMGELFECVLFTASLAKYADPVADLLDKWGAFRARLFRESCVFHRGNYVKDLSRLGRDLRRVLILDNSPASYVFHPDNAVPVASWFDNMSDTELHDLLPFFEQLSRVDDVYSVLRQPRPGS
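Test system: SCP-1 catalytic domain; Buffer or medium: Acidic Tris acetate buffer with magnesium and detergent; Also added: Phosphorylated 17-residue peptide substrate; Compound: single 20 µM dose, 1% DMSO; Schedule: enzyme reaction 45 min at room temperature, colour 5 min, stabilisation 30 min; Signal: Phosphate-binding colour reagent, absorbance read at 630 nm.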
NadD block: inhibitors of S. aureus NadD, primary screen, biochemical, colorimetric, uHTS; Nicotinate-nucleotide adenylyltransferase NadD (Staphylococcus aureus N315); 360,000 compounds, 0.78% hits; purified NadD enzyme, colorimetric absorbance read-out; inhibition, % at 20 µM; in the data active = inhibition above about 26%
DNMT1 inh: human DNMT1 methyltransferase inhibitors, primary screen, biochemical, molecular beacon, fluorescence, HinP1I cleavage, uHTS; inhibition (reported as % activation of signal), % at 10 µM; 360,000 compounds, 0.83% hits; AID 588458, 2011; in the data active = inhibition above about 50%
SUMO1 PPI mod: modulators of SUMO1 protein-protein interactions, primary screen, biochemical, uHTS | SUMO1 binding to a labelled peptide, TR-FRET, 1 h | inhibition, % at 20 µM | AID 602429, 2012 | Small ubiquitin-related modifier 1 (Homo sapiens), P63165 | 360,000 compounds, 0.33% hits; in the data active = inhibition above about 37%
Target sequence (P63165 whole entry, looked up): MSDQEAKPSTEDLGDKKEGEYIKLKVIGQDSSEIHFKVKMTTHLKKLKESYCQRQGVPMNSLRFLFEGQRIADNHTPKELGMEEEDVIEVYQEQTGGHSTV
Scp1 confirm: Scp-1 phosphatase inhibitors, retest, confirmation, biochemical, colorimetric, single concentration | shares compounds with Scp1 inh | recombinant SCP-1 catalytic domain, phosphate release, malachite green absorbance | inhibition, % at 20 µM | 2,500 compounds, 61% hits;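 note: plate controls were DMSO with enzyme for no effect and buffer wells lacking enzyme for full effect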
Scp-1 MG ctr: colorimetric readout interference by compounds, confirmation, artefact control for Scp-1 inhibitor project, biochemical, single concentration | AID 540313, 2011 | 2,500 tested, under 10 active | shares compounds with Scp1 inh | Colorimetric interference counterscreen, malachite green absorbance 630 nm | apparent inhibition (interference), % at 20 µM;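 note: compounds added after enzyme reaction finished so only phosphate colour detection is probed; plate controls were DMSO wells with completed Scp-1 reaction for no effect and substrate wells lacking enzyme for full effect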
Scp-1 Tm shift: Scp-1 binding by thermal shift, confirmation, orthogonal assay for Scp-1 inhibitor project, biophysical, differential scanning fluorimetry; thermal shift relative to vanadate control, % at 40 µM; AID 540329, 2011; shares compounds with Scp1 inh; 1,500 compounds, 25% hits; Recombinant SCP1, Sypro Orange thermal shift Tm;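 active = substances whose mean melting-temperature shift, as a percentage of the reference inhibitor's shift, reaches about 5.3%, limit read from the data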;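 note: 0% = Tm of DMSO wells and 100% = Tm with sodium orthovanadate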
Active calls of the source: *; / = no result given.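 Rule for the calls, unless noted: active = inhibition of at least 30% at 20 µM; inactive = the rest.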

SMILES	LMPTP block	STEP block	Scp1 inh	NadD block	DNMT1 inh	SUMO1 PPI mod	Scp1 confirm	Scp-1 MG ctr	Scp-1 Tm shift
C[C@@H](NC(=O)/C(C#N)=C/c1ccc(O)c(O)c1)c1ccccc1	-1	0	-9	-1	7	-20	/	/	/
Cc1ccc(-n2nnnc2SCC(=O)NNC(=O)c2ccc([N+](=O)[O-])cc2)cc1	31	16	50*	7	1	-16	41*	-11	0
Cc1cccc(/C=C(\C(=O)O)c2ccc(S(=O)(=O)N3CCCC3)s2)c1	14	8	93*	-1	62*	0	77*	-4	1
CCn1c(NC)cc(=O)n(C)c1=O	0	-1	79*	-7	7	24	-12	-6	/
O=C(Nc1ccc(-n2nncc2-c2ccco2)cc1)c1cc2ccccc2oc1=O	20	45*	35	7	112*	57*	/	/	/
CCC(=O)N1CCN(c2cc3c(cc2F)c(=O)c(C(=O)O)cn3CC)CC1	-1	-3	-7	-5	3	3	/	/	/
COCCNC(=O)C(c1ccc(C)o1)N(C(=O)Cn1nnc2ccccc21)c1ccccc1 (stereo not given)	0	-1	-9	-5	8	-1	/	/	/
O=C1CC2(CCN(C(=O)c3ccc(F)cc3)CC2)Oc2ccccc21	0	-2	-11	-2	-1	17	/	/	/
COc1cc(S(=O)(=O)Nc2ccc(C)cc2)ccc1NC(=O)c1ccncc1	-1	-2	54*	-1	-1	5	-18	-18	/
CCn1nc(NC(=O)COC)c2cc3cc(C)ccc3nc21	0	-4	33	2	2	-20	/	/	/
CCc1csc(CCNC(=O)C2CCC(=O)N(CCc3cccc(F)c3)C2)n1 (stereo not given)	-1	0	0	2	0	-1	/	/	/
CCCc1cc(C(=O)N2CCCC(C(=O)c3cc(C)c(OC)c(C)c3)C2)n(C)n1 (stereo not given)	0	6	6	1	-3	4	/	/	/
CCCC(C)NC(=O)COC(=O)c1cccc(NS(C)(=O)=O)c1 (stereo not given)	-2	-2	-5	-8	1	-2	/	/	/
Cc1cc(C(=O)COC(=O)c2cc(Cl)c(O)c(Cl)c2)c(C)n1C	5	3	55*	5	55*	34	36*	-14	9.4*
C/C(Cn1nc([N+](=O)[O-])cc1C)=N\NC(=O)c1ccc(C(C)(C)C)cc1	-2	10	81*	1	-4	-8	-21	-19	/
COc1cc(/C=C(\C#N)C(=O)NC2CCCCC2)ccc1OCc1ccc(C(=O)O)cc1	0	0	-6	10	-1	17	/	/	/
Cc1ccc(S(=O)(=O)NN=Cc2ccccc2Cl)cc1	0	-2	/	-4	-1	3	/	/	/
CCOC(=O)c1cc2c(=O)n3cccc(C)c3nc2n(Cc2ccco2)c1=NC(=O)c1cccnc1	2	-19	52*	15	15	11	44*	-11	6.9*
